Hep lipid drop = inhibitors of hepatocyte lipid droplet formation, primary screen, imaging, high-throughput imaging, BODIPY stain; 0.4% of 240,000 active; inhibition, % at 6.5 µM; AML12 mouse hepatocytes, oleate lipid droplets;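 active = lipid droplet intensity inhibited by at least 50%, with more than 500 cells counted; inconclusive = wells with under 300 cells, treated as cytotoxic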
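System: AML12 hepatocytes (mouse). Probe or stimulus: oleic acid at 100 µM to induce lipid droplet formation. Times: overnight treatment with compound plus oleate. Detection: Image-based BODIPY and DAPI two-channel analysis. Evaluation: percent inhibition of filter-corrected integrated lipid droplet intensity per well.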
iPSC survival up = enhancers of single-cell hiPSC survival, primary screen, ATPlite luminescence. AID 602274, 2012. 0.044% of 360,000 active. 100% = ROCK inhibitor wells, 0% = DMSO. survival enhancement, % at 20 µM; in the data active = survival enhancement above about 18%;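 note: cells exposed to compounds for 16 hours before the ATP read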
TAG inh = inhibitors of triacylglycerol accumulation, primary screen, cell-based, uHTS, fluorescence, H9c2; H9c2 cells, Nile Red lipid (TAG) fluorescence; cells loaded with 200 µM oleic acid; inhibition, % at 12.5 µM; AID 651582, 2012; 0.66% of 230,000 active;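 active = pattern-corrected inhibition of lipid staining of at least 50% with the nuclear-stain viability signal not falling by more than 50%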;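 note: 0% = DMSO wells and 100% = triacsin C control wells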
Jurkat NFkB inh = inhibitors of induced NF-kB luciferase reporter, primary screen, TCR NF-kB activation inhibitor project, cell-based, luminescence, uHTS; Jurkat, PMA/ionomycin-induced NF-kB luciferase reporter; inhibition, % at 4 µM; 0.53% of 330,000 active; in the data active = inhibition above about 50%
Gli-Sufu antag = Gli-Sufu pathway antagonists, primary screen, luciferase luminescence, Sufu-KO-LIGHT cells, uHTS | 0.74% of 340,000 active | inhibition, % at 5 µM | Sufu-KO-LIGHT fibroblasts, Gli luciferase reporter luminescence;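 active = inhibition above about 55%, limit read from the data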;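 note: 0% = DMSO-treated cells and 100% = wells with medium but no cells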
697 NFkB inh = inhibitors of PMA/ionomycin-induced NF-kB reporter, 697 cells, primary screen, B-cell NF-kB inhibitor project, cell-based, luminescence, uHTS; 697 B-cell NF-kB luciferase reporter, 16 h; inhibition, % at 4 µM; 0.33% of 330,000 active; AID 435022, 2010; in the data active = inhibition above about 35%
Gli antag conf = Gli-SUFU pathway antagonists, confirmation, single concentration, luciferase luminescence, Sufu-KO-LIGHT cells; inhibition, % at 5 µM; AID 602428, 2012; Gli luciferase reporter; 40% of 2,500 active; shares compounds with Gli-Sufu antag;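 active = mean inhibition at 5 µM reaching about 45%, limit read from the data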;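 note: plate controls were DMSO-treated cells for no effect and wells lacking cells for full effect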
SufuKO cytotox = cytotoxicity in Sufu-KO-LIGHT cells, confirmation, cytotoxicity control for Gli-SUFU antagonist project, cell-based, ATP luminescence, single concentration. cytotoxicity, % at 5 µM. 32% of 2,500 active. shares compounds with Gli-Sufu antag;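 active = mean cytotoxicity at 5 µM above about 25%, limit read from the data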;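 note: cells exposed to compound overnight for roughly 16 to 18 hours; plate controls were DMSO wells with cells for no effect and medium without cells for full effect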
Wnt3a cs = Wnt3a reporter signal inhibition, confirmation, counter-screen for Gli-SUFU antagonist project, Wnt-LIGHT cells, luminescence, single concentration; shares compounds with Gli-Sufu antag; Wnt3a-driven luciferase reporter; inhibition, % at 6.25 µM; 20% of 2,500 active; AID 651995, 2013;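 active = mean inhibition above about 25%, limit read from the data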
The depositor's hits bear a star. Compounds with a hit are over-represented: about 1.8% of the library has one in this group of screens.

`CC[n+]1ccccc1/C=C/c1ccc(N(C)C)cc1` gave Hep lipid drop -2, iPSC survival up -2, TAG inh -39, Gli-Sufu antag 81*, Gli antag conf 84*, SufuKO cytotox 24 and Wnt3a cs 40*.
`CCN(CC)c1ccc(CNc2nc3ccccc3n2CCN2CCCCC2)cc1` gave Hep lipid drop 0, iPSC survival up 0, TAG inh -16, Jurkat NFkB inh 10, Gli-Sufu antag 67*, 697 NFkB inh -41, Gli antag conf 42, SufuKO cytotox 23 and Wnt3a cs 16.
`CC1(C)Cc2c(sc3nc(=S)[nH]c(N)c23)CO1` gave Hep lipid drop 1, Jurkat NFkB inh -13 and 697 NFkB inh -15.
Cc1cc(Nc2cccc(F)c2)nc(NCc2ccccc2)n1 was read as Hep lipid drop -24, iPSC survival up -3, Jurkat NFkB inh 24, Gli-Sufu antag 59*, 697 NFkB inh -9, Gli antag conf 40, SufuKO cytotox 19 and Wnt3a cs 6.
Screening CCCCC(=O)Nc1nc(C)c(-c2csc(Nc3cc(OC)ccc3OC)n2)s1 returned iPSC survival up 2, Jurkat NFkB inh 1, Gli-Sufu antag 95*, 697 NFkB inh -8, Gli antag conf 33, SufuKO cytotox 25 and Wnt3a cs 17.
Screening O=C(COc1ccc(Cl)cc1Cl)NC(=S)N1CCCc2ccccc21 returned Hep lipid drop 9, iPSC survival up -1, Jurkat NFkB inh -30, Gli-Sufu antag 53, 697 NFkB inh -59, Gli antag conf 14, SufuKO cytotox 22 and Wnt3a cs 17.
For CCOC(=O)N1CCN(C(=O)C2CCN(S(=O)(=O)N3CCCC3)CC2)CC1 the results were iPSC survival up 2, Jurkat NFkB inh -6, Gli-Sufu antag 56*, 697 NFkB inh -8, Gli antag conf 20, SufuKO cytotox 5 and Wnt3a cs 11.
C=CCNc1nc2c(c(=O)n(C)c(=O)n2C)n1CCCCCC was read as Hep lipid drop -50, iPSC survival up 0, TAG inh -80, Jurkat NFkB inh 48, Gli-Sufu antag 69*, 697 NFkB inh 7, Gli antag conf 75*, SufuKO cytotox 36* and Wnt3a cs 40*.
`C[n+]1cccc(/C=N/NC(=O)CC23CC4CC(CC(C4)C2)C3)c1` gave Hep lipid drop -3, iPSC survival up 0, TAG inh 8, Jurkat NFkB inh 2, Gli-Sufu antag 13 and 697 NFkB inh 6.
`Cc1c(C(C)C)c(=O)n(-c2ccc(S(=O)(=O)N3CCOCC3)cc2)n1C` gave Hep lipid drop -8, iPSC survival up 3, TAG inh -6, Jurkat NFkB inh 4, Gli-Sufu antag 4 and 697 NFkB inh -2.
For CC(=O)Nc1ccc(S(=O)(=O)N2C3CCCC2CC(NC(=O)C2CCCCC2)C3)cc1 (stereo not drawn) the results were iPSC survival up 2, TAG inh 0, Jurkat NFkB inh -4, Gli-Sufu antag 95*, 697 NFkB inh -20, Gli antag conf 15, SufuKO cytotox 4 and Wnt3a cs -38.
`COc1cc(OC)cc(-c2cc3nc(C)c(CCC(=O)O)c(C)n3n2)c1` gave iPSC survival up 0, TAG inh 6, Gli-Sufu antag 61*, Gli antag conf 64*, SufuKO cytotox 2 and Wnt3a cs 90*.
